Bioassay records from PubChem.
Rows were chosen to be rich in hits. Some 3% of all compounds tested hit in one or more screens of this group.
Wee1 stabilizer – human Wee1 degradation inhibition, primary screen | P30291 | HeLa Luc-Wee1K328M stability, luciferase luminescence; 100% = proteasome inhibitor MG132 effect | reporter increase, % at 5 µM | 220,000 compounds, 1.2% hits;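 active = activation above the mean of all tested compounds plus 3 SD, set per screening run, cut at about 8.8% in these data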;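 note: cells exposed to compound for 20 h before luminescence read; 0% = DMSO alone and 100% = MG132 at 30 µM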
NPY1 pot ag – potentiators or agonists of human neuropeptide Y receptor Y1; P25929; NPY-Y1 expressing cells, potentiator/agonist activation; activation, % at 3.6 µM; 220,000 compounds, 0.37% hits; AID 1304; in the data active = activation above about 33%, passing the limit was not always enough;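 note: cells stimulated with NPY at EC10 then isoproterenol at EC100; 0% = low agonist plus stimulus and 100% = saturating agonist plus stimulus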
Hsp70 activator – transcriptional activators of Hsp70; HeLa Hsp70 promoter luciferase reporter, luminescence; scaled: vehicle 0, proteasome-inhibitor control 100%; activation, % at 10 µM; 200,000 compounds, 0.04% hits;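 active = activation above the mean across all tested compounds plus 3 SD, cutoff set per campaign, cut at about 5.5% in these data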;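 note: 100% = MG132 at 30 µM as the positive control and 0% = DMSO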
NPY Y1 blocker – antagonists of human neuropeptide Y receptor Y1; HEK293-CNG Y1 cells, membrane potential fluorescence; NPY at EC95, then isoproterenol; inhibition, % at 3.6 µM; 200,000 compounds, 1% hits; P25929;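 active = inhibition above the campaign mean inhibition of all tested compounds plus 3 SD, cut at about 20% in these data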;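 note: 0% = DMSO wells given NPY plus isoproterenol and 100% = isoproterenol alone without NPY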
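Material: HEK293 Y1/CNG channel cell line | Also added: NPY (25 nM), isoproterenol (1 µM), Ro 20-1724 (25 µM) | Compound: One concentration, 3.6 µM, in 0.4% DMSO | Schedule: 3 h dye uptake, 1 h room-temperature compound, 45 min post-isoproterenol | Signal: Membrane-potential fluorescent dye readout | Read-out: % inhibition of NPY effect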
NPY-Y2 PAM-ag – human NPY-Y2 potentiation or agonism, primary screen; 220,000 compounds, 0.45% hits; AID 1359; activation, % at 3.6 µM; P49146; cells expressing NPY-Y2, potentiator/agonist read-out; in the data active = activation above about 27%;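 note: cells stimulated with NPY near EC25 plus isoproterenol at EC100; 0% = vehicle plus submaximal agonist and 100% = vehicle plus saturating agonist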
Target sequence (P49146 whole entry, looked up): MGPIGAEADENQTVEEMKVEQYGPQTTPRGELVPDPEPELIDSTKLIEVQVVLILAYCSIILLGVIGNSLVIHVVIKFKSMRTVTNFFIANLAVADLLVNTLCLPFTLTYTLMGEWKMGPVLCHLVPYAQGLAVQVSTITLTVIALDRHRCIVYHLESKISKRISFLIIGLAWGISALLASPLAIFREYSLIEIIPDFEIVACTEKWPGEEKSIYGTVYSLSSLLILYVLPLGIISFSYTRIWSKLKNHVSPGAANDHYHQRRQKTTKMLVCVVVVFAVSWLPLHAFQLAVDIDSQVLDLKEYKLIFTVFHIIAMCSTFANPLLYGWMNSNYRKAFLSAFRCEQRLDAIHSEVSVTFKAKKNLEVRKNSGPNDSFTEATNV
NPY-Y2 antag – antagonists of human neuropeptide Y receptor Y2; AID 793; inhibition, % at 2.7 µM; NPY-Y2 expressing cells, antagonist mode; P49146; 140,000 compounds, 0.99% hits; in the data active = inhibition above about 17%;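 note: 0% = vehicle with agonist challenge and 100% = reference antagonist with challenge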
The depositor's hits bear a star; . = no result shown.

SMILES	Wee1 stabilizer	NPY1 pot ag	Hsp70 activator	NPY Y1 blocker	NPY-Y2 PAM-ag	NPY-Y2 antag
CC(OC(=O)CCc1nc2ccccc2[nH]c1=O)c1ccccc1 (stereo not given)	10.7*	-10.2	0.0	-1.1	-14.1	.
COC(=O)c1ccc(C2C(Oc3ccc(OC)cc3)C(=O)N2CCc2ccc(OC)c(OC)c2)cc1 (stereo not given)	0.6	-14.7	-0.1	10.5	3.5	3.1
Cc1oc(-c2ccccc2F)nc1CS(=O)(=O)CC(=O)NCc1ccco1	9.2*	-26.8	0.8	1.1	-2.5	2.2
CN(C)c1ccc(-c2nn3c(C4CCCCC4)nnc3s2)cc1	3.4	-6.9	-0.1	3.8	-0.1	4.8
CC(C)NCC(O)Cn1c2c(c3ccccc31)CCc1c-2cnn1-c1ccccc1 (stereo not given)	1.7	49.9*	0.1	-6.0	43.0*	1.0
COc1ccccc1N(C(=O)c1snc(C(N)=O)c1N)C(C(=O)NC1CCCC1)c1ccco1 (stereo not given)	0.9	-24.0	-0.2	26.7*	-16.3	19.6*
COc1cc(OC)c(C2=NOC(C(=O)NCc3ccc4c(c3)OCO4)C2)cc1Cl (stereo not given)	0.6	-23.2	0.1	10.2	-5.6	10.5
OCCC1CN(Cc2cccn2-c2ccccn2)CCN1C1CCCC1 (stereo not given)	-4.8	-8.2	-0.2	-0.9	-2.7	.
Cc1cc(C)c2sc(N(CCN(C)C)C(=O)c3c(F)cccc3F)nc2c1	-3.1	-6.8	-0.2	-6.1	-3.8	.
O=c1c2ccsc2ncn1Cc1ccccc1F	14.8*	5.5	-0.1	1.6	9.9	-1.2
CNCc1ccccc1OCC(=O)Nc1ccccc1OC	-0.9	104.6*	-0.4	-0.8	36.9*	6.2
COc1ccccc1-n1cc(C(=O)c2cc(Cl)ccc2O)cc(C#N)c1=O	-1.3	-0.8	0.0	-3.1	13.1	.
COc1ccc(S(=O)(=O)Nc2cccc(Cl)c2)cc1OC	-2.7	68.2*	-0.1	-15.0	58.2*	-0.2
O=C(CCN1C(=O)C2C3CC(C(Br)C3Br)C2C1=O)OCC(=O)c1ccccc1 (stereo not given)	-0.1	10.0	-0.4	0.1	-14.6	-2.0
COc1cc(OC)nc(/N=C/N(C)C)n1	32.5*	8.4	0.0	4.0	-2.2	.
O=C1CC(=C(c2ccccc2)c2ccccc2)C(=O)N1CCCCN1CCN(c2cccc(Cl)c2)CC1	1.4	11.1	-0.1	16.1	1.3	7.8
CC1=C(C(=O)N2CCCCC2)C(c2cccs2)C2=C(CCCC2=O)N1 (stereo not given)	-0.9	-10.5	0.0	3.7	12.7	22.0*
O=[N+]([O-])c1ccc(-n2cccc2/C=N/Nc2nc(N3CCCCC3)nc(N3CCCCC3)n2)cc1	10.6*	-22.0	0.1	4.7	-3.0	.
O=C(Cc1ccccc1[N+](=O)[O-])NCc1ccc(Cl)cc1Cl	9.4*	-15.6	-0.2	14.9	8.4	3.4
CNc1nc(C)c(C(C)(C)C)s1	-1.3	5.5	.	.	2.8	.
CCOc1ccc2c(c1)-c1c(ssc1=S)C(C)(C)N2C(=O)CSC1=NCCS1	-0.5	49.4*	0.1	-9.2	40.4*	-5.3
CCC(=O)NC(NC(=S)Nc1cccc2cccnc12)C(Cl)(Cl)Cl (stereo not given)	9.8*	-17.1	-0.3	0.6	9.6	6.0
COC(=O)CC1C(=O)NCCN1C(=S)NC(=O)c1sc2ccccc2c1Cl (stereo not given)	10.3*	-9.7	1.1	1.2	-4.2	.
COc1cc(C)c(NC(=S)Nc2ccc(Cl)c(Cl)c2)cc1OC	-1.4	-23.0	-0.4	7.1	-7.7	1.6
N=c1c2c(-c3ccccc3)c(-c3ccccc3)n(Cc3ccco3)c2ncn1CCCn1ccnc1	1.9	-149.5	0.2	57.2*	-20.4	41.4*
Cc1[nH]c2ccc(-c3nnc(SCC(=O)NCc4ccco4)n3Cc3ccccc3)cc2c1C	-0.9	111.8*	-0.4	-4.8	103.7*	1.9
COc1ccc(CNc2oc(-c3cccc4ccccc34)nc2P(=O)(OC)OC)cc1	9.8*	2.8	-0.4	2.9	7.1	.
Cc1cc(/N=C/N(C)C)on1	-1.3	1.8	-0.3	2.4	-1.9	-0.8
